In ChEMBL document CHEMBL1914430, “Synthesis of some new 1,3,5-trisubstituted pyrazolines bearing benzene sulfonamide as anticancer and anti-inflammatory agents” (Bioorg Med Chem Lett, 2011):

Legend:
Type in all cases: functional
[1] = system: Rattus norvegicus; experiment: Antiinflammatory activity in Wistar rat assessed as inhibition of carrageenan-induced hind paw edema at 20 mg/kg, po administered 30 mins before carrageenan challenge measured after 3 hrs by plethysmometer
Procedure, shortened: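 Wistar rats of either sex, 150–175 g, fasted 16 h, n = 6 per group. Compound given orally at 20 mg/kg as a suspension in 1% CMC in water (10 mL/kg); controls got vehicle only. After 30 min, 0.1 mL of 1% carrageenan in saline was injected subplantar into the left hind paw. Paw volume was measured by plethysmometer at 0, 3 and 5 h. Inhibition = (1 − Vt/Vc) × 100, reported as mean ± SEM.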

[2] = system: CCRF-CEM; experiment: Anticancer activity against human CCRF-CEM cells after 48 hrs
Procedure, shortened: (§1)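 NCI Drug Evaluation Branch 60-cell-line screen across leukemia, melanoma, lung, colon, CNS, ovarian, renal, prostate and breast panels. The incubation period is 48 h. Parameters are derived from dose–response data: GI50 is the concentration giving 50% decrease in net growth, TGI is total growth inhibition, and LC50 is net 50% loss of initial cells. Values beyond the tested range are reported as greater or less than the maximum or minimum concentration.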

[3] = system: RPMI-8226; experiment: Anticancer activity against human RPMI8226 cells after 48 hrs; conditions: RPMI-8226, 48 h
Procedure, shortened: (§2)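 NCI 60-line panel protocol with a 48 h incubation. Per line: GI50 = concentration giving 50% decrease in net cell growth; TGI = total growth inhibition; LC50 = net 50% loss of initial cells. When the level was not reached or was exceeded, the value is given as greater or less than the highest or lowest concentration tested.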

[4] = system: A549; experiment: Anticancer activity against human A549 cells after 48 hrs; conditions: A549, 48 h; procedure, shortened: as §1
[5] = system: EKVX; experiment: Anticancer activity against human EKVX cells after 48 hrs; procedure, shortened: as §1
[6] = system: HOP-62; experiment: Anticancer activity against human HOP62 cells after 48 hrs; conditions: HOP-62, 48 h; procedure, shortened: as §1
[7] = system: HOP-92; experiment: Anticancer activity against human HOP92 cells after 48 hrs; conditions: HOP-92, 48 h; procedure, shortened: as §1
[8] = system: NCI-H460; experiment: Anticancer activity against human NCI-H460 cells after 48 hrs; conditions: NCI-H460, 48 h; procedure, shortened: as §2
[9] = system: NCI-H522; experiment: Anticancer activity against human NCI-H522 cells after 48 hrs; conditions: NCI-H522, 48 h; procedure, shortened: as §2
[10] = system: COLO 205; experiment: Anticancer activity against human COLO205 cells after 48 hrs; conditions: COLO 205, 48 h; procedure, shortened: as §1
[11] = system: HCT-116; experiment: Anticancer activity against human HCT116 cells after 48 hrs; conditions: HCT-116, 48 h; procedure, shortened: as §1
[12] = system: HCT-15; experiment: Anticancer activity against human HCT15 cells after 48 hrs; conditions: HCT-15, 48 h; procedure, shortened: as §1
[13] = system: KM12; experiment: Anticancer activity against human KM12 cells after 48 hrs; conditions: KM12, 48 h; procedure, shortened: as §1
[14] = system: SF-295; experiment: Anticancer activity against human SF295 cells after 48 hrs; conditions: SF-295, 48 h; procedure, shortened: as §2
[15] = system: U-251; experiment: Anticancer activity against human U251 cells after 48 hrs; conditions: U-251, 48 h
Procedure, shortened: (§3)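 NCI ~60 human tumour cell line panel with a 48 h incubation. GI50 is the concentration giving a 50% fall in net growth, TGI gives total growth inhibition, and LC50 gives a net 50% loss of initial cells. An effect not reached or exceeded is reported as greater or less than the highest or lowest concentration tested.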

[16] = system: Malme-3M; experiment: Anticancer activity against human MALME-3M cells after 48 hrs; procedure, shortened: as §1
[17] = system: SK-MEL-2; experiment: Anticancer activity against human SK-MEL-2 cells after 48 hrs; conditions: SK-MEL-2, 48 h; procedure, shortened: as §2
[18] = system: SK-MEL-5; experiment: Anticancer activity against human SK-MEL-5 cells after 48 hrs; conditions: SK-MEL-5, 48 h; procedure, shortened: as §2
[19] = system: UACC-257; experiment: Anticancer activity against human UACC257 cells after 48 hrs; conditions: UACC-257, 48 h; procedure, shortened: as §3
[20] = system: OVCAR-8; experiment: Anticancer activity against human OVCAR8 cells after 48 hrs; conditions: OVCAR-8, 48 h; procedure, shortened: as §2
[21] = system: 786-0; experiment: Anticancer activity against human 786-0 cells after 48 hrs; conditions: 786-0, 48 h; procedure, shortened: as §1
[22] = system: A498; experiment: Anticancer activity against human A498 cells after 48 hrs; conditions: A498, 48 h; procedure, shortened: as §1
[23] = system: ACHN; experiment: Anticancer activity against human ACHN cells after 48 hrs; procedure, shortened: as §1
[24] = system: CAKI-1; experiment: Anticancer activity against human Caki1 cells after 48 hrs; conditions: CAKI-1, 48 h; procedure, shortened: as §1
[25] = system: SN12C; experiment: Anticancer activity against human SN12C cells after 48 hrs; procedure, shortened: as §2
[26] = system: TK-10; experiment: Anticancer activity against human TK10 cells after 48 hrs; conditions: TK-10, 48 h; procedure, shortened: as §3
[27] = system: UO-31; experiment: Anticancer activity against human UO31 cells after 48 hrs; conditions: UO-31, 48 h; procedure, shortened: as §3
[28] = system: PC-3; experiment: Anticancer activity against human PC3 cells after 48 hrs; conditions: PC-3, 48 h; procedure, shortened: as §2
[29] = system: MDA-MB-231; experiment: Anticancer activity against human MDA-MB-231 cells after 48 hrs; conditions: MDA-MB-231, 48 h; procedure, shortened: as §1
[30] = read-out: LC50 (the source's name)

Cc1cc(O)c(C2=NN(c3ccc(S(N)(=O)=O)cc3)C(/C=C/c3ccccc3)C2)cc1Cl (centres undefined)
inhibition in vivo at 20 mg/kg [1]: 78.9%
GI50 [2]: 17.7 µM
LC50 (concentration causing net 50% loss of initial cells) [2]: > 100 µM
TGI [2]: 50 µM
GI50 [3]: 4.95 µM
LC50 (concentration for net 50% loss of initial cells) [3]: 0.575 µM
TGI [3]: 20.6 µM
GI50 [4]: 11 µM
LC50 (net 50% loss of initial cells) [4]: 86 µM
TGI [4]: 30.8 µM
GI50 [5]: 14.2 µM
TGI [5]: 35.3 µM
CC50 [5, 30]: 87.4 µM
GI50 [6]: 3.94 µM
LC50 (concentration for 50% net loss of initial cells) [6]: 37.5 µM
TGI [6]: 14.1 µM
GI50 [7]: 2.36 µM
TGI [7]: 8.48 µM
CC50 [7, 30]: 34 µM
GI50 [8]: 4.03 µM
LC50 (50% lethal concentration) [8]: 41.3 µM
TGI [8]: 17 µM
GI50 [9]: 4.62 µM
LC50 (concentration killing 50% of initial cells) [9]: 61.8 µM
TGI [9]: 19.4 µM
GI50 [10]: 10.4 µM
LC50 (concentration giving net 50% loss of initial cells) [10]: 47 µM
TGI [10]: 22.1 µM
GI50 [11]: 2.4 µM
TGI [11]: 14.6 µM
CC50 [11, 30]: 38.2 µM
GI50 [12]: 18.9 µM
CC50 [12, 30]: > 100 µM
GI50 [13]: 11.7 µM
LC50 (concentration causing net 50% loss of initial cells) [13]: > 100 µM
TGI [13]: 34.8 µM
GI50 [14]: 2.36 µM
LC50 (concentration giving net 50% loss of initial cells) [14]: 37.3 µM
TGI [14]: 11.9 µM
GI50 [15]: 3.79 µM
TGI [15]: 15.6 µM
CC50 [15, 30]: 39.5 µM
GI50 [16]: 3.01 µM
TGI [16]: 17.4 µM
CC50 [16, 30]: 51.9 µM
GI50 [17]: 16.8 µM
LC50 [17]: > 100 µM
TGI [17]: 58.2 µM
GI50 [18]: 4.23 µM
LC50 [18]: 40.5 µM
TGI [18]: 16.4 µM
GI50 [19]: 14.5 µM
LC50 [19]: > 100 µM
TGI [19]: 45.7 µM
GI50 [20]: 3.03 µM
TGI [20]: 20.2 µM
CC50 [20, 30]: 91.7 µM
GI50 [21]: 4.09 µM
TGI [21]: 12.5 µM
CC50 [21, 30]: 35.3 µM
GI50 [22]: 14.9 µM
TGI [22]: 42.4 µM
CC50 [22, 30]: > 100 µM
GI50 [23]: 5.27 µM
TGI [23]: 21.9 µM
CC50 [23, 30]: 67.2 µM
GI50 [24]: 15.3 µM
LC50 (concentration giving 50% net loss of initial cells) [24]: > 100 µM
TGI [24]: 87.7 µM
GI50 [25]: 11.1 µM
LC50 [25]: 59.4 µM
TGI [25]: 25.6 µM
GI50 [26]: 14.8 µM
LC50 [26]: 60.7 µM
TGI [26]: 29.9 µM
GI50 [27]: 15.2 µM
TGI [27]: 34.9 µM
CC50 [27, 30]: 79.9 µM
GI50 [28]: 3.15 µM
TGI [28]: 11.5 µM
CC50 [28, 30]: 34 µM
GI50 [29]: 4.56 µM
TGI [29]: 16.3 µM
CC50 [29, 30]: 40.8 µM
